Experimental data from ChEMBL document CHEMBL2434964, “Novel 1H-pyrrolo[2,3-b]pyridine derivative nortopsentin analogues: synthesis and antitumor activity in peritoneal mesothelioma experimental models” (J Med Chem, 2013).
Activity calls are given as the source filed them. No cut-off for these calls is given here.

Assays:
STO [1] = experiment: Induction of apoptosis in human STO cells assessed as increase in caspase 3 activation at 3 to 6 nM hrs by DEVD-pNA substrate-based spectrofluorometric analysis relative to control; type: functional, cell-based
Meso2 [2] = experiment: Induction of apoptosis in human Meso2 cells assessed as increase in caspase 3 activation at 12 to 24 […] hrs by DEVD-pNA substrate-based spectrofluorometric analysis relative to control; type: functional, cell-based
STO [3] = experiment: Induction of apoptosis in human STO cells assessed as DNA fragmentation at IC50 by fluorescence microscopy relative to control; type: functional, cell-based; conditions: TDE = time-dependent effect
[4] = (§1) Cytotoxicity against human STO cells assessed as growth inhibition after 72 hrs by MTS assay; type: functional, cell-based
Summary of the method: (§2)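 Log-phase cells, 4500 per well, plated 24 h, then given 0.1–100 μM compound for 72 h; vehicle (DMSO) controls. MTS read-out at 490 nm as % of DMSO-treated cells. IC50 taken graphically from the dose-response curve. Eight replicates; mean ± SD of at least three independent experiments.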

STO [5] = experiment: as §1; type: functional, cell-based; summary of the method: as §2
[6] = biological target: Cyclin-dependent kinase 1/cyclin B1 (Homo sapiens, UniProt P06493); experiment: Inhibition of human recombinant CDK1/cyclin B after 30 mins by fluorescence assay; type: protein-complex assay
Chain of Cyclin-dependent kinase 1/cyclin B1 (P06493 whole entry): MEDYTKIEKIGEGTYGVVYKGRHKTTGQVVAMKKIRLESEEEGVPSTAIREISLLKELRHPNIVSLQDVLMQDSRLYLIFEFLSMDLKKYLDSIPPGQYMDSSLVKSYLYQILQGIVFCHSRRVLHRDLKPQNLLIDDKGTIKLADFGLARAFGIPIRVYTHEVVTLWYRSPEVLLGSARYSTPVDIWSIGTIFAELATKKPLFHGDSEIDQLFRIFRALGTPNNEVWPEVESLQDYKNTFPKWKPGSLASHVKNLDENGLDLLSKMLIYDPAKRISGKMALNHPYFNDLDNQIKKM
Chain of Cyclin-dependent kinase 1/cyclin B1 (P14635 whole entry, further chain): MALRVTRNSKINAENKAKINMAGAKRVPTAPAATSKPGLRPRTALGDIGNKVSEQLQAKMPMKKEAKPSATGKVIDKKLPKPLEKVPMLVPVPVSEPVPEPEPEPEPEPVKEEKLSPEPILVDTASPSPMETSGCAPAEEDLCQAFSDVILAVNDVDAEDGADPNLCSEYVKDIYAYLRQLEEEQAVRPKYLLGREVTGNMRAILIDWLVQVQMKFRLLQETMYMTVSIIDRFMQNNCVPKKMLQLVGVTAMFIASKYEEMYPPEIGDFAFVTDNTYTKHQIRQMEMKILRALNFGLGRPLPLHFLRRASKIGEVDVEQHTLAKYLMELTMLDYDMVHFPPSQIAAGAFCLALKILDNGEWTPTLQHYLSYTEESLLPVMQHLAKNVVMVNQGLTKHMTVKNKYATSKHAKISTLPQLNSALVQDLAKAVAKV
Summary of the method: (§3)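 Recombinant kinases (CDK1/cyclin B; GSK3β) in Omnia fluorescence assay with peptide substrate, ATP and DTT in kinase buffer, run 30 min at 30°C. Compound range 0.05-50 μM. Fluorescence read at ex 360/em 485 nm. IC50 taken graphically; mean ± SD of three independent experiments.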

[7] = Cell cycle arrest in human Meso2 cells assessed as reduction of cells at G1 phase at IC50 after 48 to 72 hrs by propidium iodide staining-based FACS-flow cytometry relative to control; type: functional
Mus musculus [8] = experiment: Toxicity in athymic nude mouse xenografted with human STO cells assessed as mortality at 25 mg/kg, ip qd for 4 to 5 days per week for 3 weeks measured on day 17 post dose; type: organism-based; parameters: dose 25 mg/kg, route intraperitoneal; conditions: in vivo
Summary of the method: (§4)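 Female athymic Swiss nude mice, 8-10 weeks old, given 10⁷ exponentially growing STO cells s.c. in the right flank. Dosing i.p. qdx4-5/wx3w, starting the day after cell injection. Toxicity was scored as body weight loss and lethal toxicity, reported as toxic deaths per treated group (n=8). Deaths in treated mice before the first control death were counted as toxic.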

STO [9] = experiment: Induction of apoptosis in human STO cells assessed as inhibition of survivin phosphorylation at Thr34 at IC50 by Western blotting analysis; type: functional, cell-based
[10] = Cytotoxicity against human W138 cells assessed as growth inhibition after 72 hrs by MTS assay; type: cell-based; conditions: WI-38, 72 h; summary of the method: as §2
Mus musculus [11] = experiment: Toxicity in athymic nude mouse xenografted with human STO cells assessed as body weight loss at 25 mg/kg, ip qd for 4 to 5 days per week for 35 days measured on day 17 post dose; type: organism-based; parameters: dose 25 mg/kg, route intraperitoneal; conditions: in vivo, in the assay text read “for 3 weeks measured on day 35” for “for 35 days measured on day 17 post dose”
Summary of the method: (§5)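 Female athymic Swiss nude mice bearing s.c. STO flank xenografts (10⁷ cells). Dosing i.p. qdx4-5/wx3w, starting the day after cell injection. Toxicity recorded as % body weight loss and lethal toxicity. Deaths in treated mice before the first control death were counted as toxic.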

[12] = Cell cycle arrest in human STO cells assessed as accumulation at G2/M phase at IC50 after 72 hrs by propidium iodide staining-based FACS-flow cytometry relative to control; type: functional
[13] = biological target: Glycogen synthase kinase-3 beta (Homo sapiens, UniProt P49841); experiment: Inhibition of human GSK-3 beta after 30 mins by fluorescence assay; summary of the method: as §3
Chain of Glycogen synthase kinase-3 beta (P49841 whole entry): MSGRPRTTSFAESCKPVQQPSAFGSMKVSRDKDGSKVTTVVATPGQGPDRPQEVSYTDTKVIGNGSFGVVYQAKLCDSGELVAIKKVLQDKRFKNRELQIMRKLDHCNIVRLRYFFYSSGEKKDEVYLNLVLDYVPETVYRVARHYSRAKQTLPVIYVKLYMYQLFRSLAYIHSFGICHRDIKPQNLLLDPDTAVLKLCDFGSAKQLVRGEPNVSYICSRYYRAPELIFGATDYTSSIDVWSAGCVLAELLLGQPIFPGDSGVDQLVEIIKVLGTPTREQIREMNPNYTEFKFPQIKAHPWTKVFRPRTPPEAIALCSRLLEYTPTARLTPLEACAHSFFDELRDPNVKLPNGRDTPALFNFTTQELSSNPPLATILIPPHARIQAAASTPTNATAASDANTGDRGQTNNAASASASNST

[14] = Cell cycle arrest in human STO cells assessed as reduction of cells at G1 phase at IC50 after 48 to 72 hrs by propidium iodide staining-based FACS-flow cytometry relative to control; type: functional
[15] = Cell cycle arrest in human STO cells assessed as accumulation at G2/M phase at IC50 after 48 hrs by propidium iodide staining-based FACS-flow cytometry relative to control; type: functional
[16] = Cell cycle arrest in human Meso2 cells assessed as accumulation at G2/M phase at IC50 after 48 hrs by propidium iodide staining-based FACS-flow cytometry relative to control; type: functional
Meso2 [17] = experiment: Induction of apoptosis in human Meso2 cells assessed as DNA fragmentation at IC50 by fluorescence microscopy relative to control; type: functional, cell-based; conditions: TDE = time-dependent effect
[18] = Cell cycle arrest in human STO cells assessed as increase in sub-G1 phase accumulation at IC50 after 72 hrs by propidium iodide staining-based FACS-flow cytometry relative to control; type: functional
STO [19] = experiment: Induction of apoptosis in human STO cells assessed as chromatin condensation at IC50 by fluorescence microscopy relative to control; type: functional, cell-based; conditions: TDE = time-dependent effect
[20] = biological target: Cyclin-dependent kinase 1/cyclin B1 (Homo sapiens) (UniProt P06493+P14635); experiment: Inhibition of CDK1/cyclin B in human STO cells using histone H1 as substrate assessed as histone H1 phosphorylation preincubated at IC50 by immunoprecipitate-based densitometric analysis; type: cell-based; conditions: TDE = time-dependent effect
Chain of Cyclin-dependent kinase 1/cyclin B1 (Homo sapiens) (P06493 whole entry, looked up): as the sequence (P06493 whole entry) above
Chain of Cyclin-dependent kinase 1/cyclin B1 (Homo sapiens) (P14635 whole entry, looked up): as the sequence (P14635 whole entry, further chain) above
Summary of the method: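 STO cells exposed at IC50 for 24, 48 and 72 h, with DMSO controls. Lysates immunoprecipitated with anti-cyclin B1, 4 h at 4°C. Precipitates incubated 20 min at 30°C with 3 μg histone H1, MgCl₂, cold ATP and [γ32P]ATP, pH 7.5. Products run on 12% SDS gel and quantified by densitometry as % of DMSO control.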

Meso2 [21] = experiment: Induction of apoptosis in human Meso2 cells assessed as chromatin condensation at IC50 by fluorescence microscopy relative to control; type: functional, cell-based; conditions: TDE = time-dependent effect
[22] = Antitumor activity against human STO cells xenografted in athymic nude mouse assessed as tumor volume inhibition at 25 mg/kg, ip qd for 4 to 5 days per week for 3 weeks measured on day 17 post dose; type: functional; conditions: route intraperitoneal
Summary of the method: (§6)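 Female athymic Swiss nude mice, 8-10 weeks old; 10⁷ exponentially growing STO cells injected s.c. into right flank. Dosing i.p. qdx4-5/wx3w, starting the day after cell injection. Tumor volume = d²xD/2. TVI% = 100-(mean TV treated/mean TV control x 100), read 17 days after end of treatment (day 35). Two-tailed Student's t test.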

[23] = Cell cycle arrest in human Meso2 cells assessed as accumulation at G2/M phase at IC50 after 72 hrs by propidium iodide staining-based FACS-flow cytometry relative to control; type: functional
[24] = Cell cycle arrest in human Meso2 cells assessed as increase in sub-G1 phase accumulation at IC50 after 72 hrs by propidium iodide staining-based FACS-flow cytometry relative to control; type: functional
[25] = (§7) Cytotoxicity against human cells Meso2 assessed as growth inhibition after 72 hrs by MTS assay; type: functional, cell-based; conditions: Meso2, 72 h; summary of the method: as §2
Homo sapiens = organism: Homo sapiens; experiment: as §7; type: functional, cell-based; summary of the method: as §2
[26] = Induction of apoptosis in human Meso2 cells assessed as increase in caspase 3 activation at IC80 after 72 hrs by DEVD-pNA substrate-based spectrofluorometric analysis relative to control; type: functional
Summary of the method: (§8)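 Cells exposed 72 h at IC80, with 1% (v/v) DMSO controls. Caspase-9 activity read as LEHD-pNA cleavage and caspase-3 as DEVD-pNA cleavage, by spectrofluorometry (ex 380 nm/em 460 nm), reported as rfu. Mean ± SD of at least three experiments.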

[27] = Induction of apoptosis in human STO cells assessed as increase in caspase 9 activation at IC80 after 72 hrs by LEHD-pNA substrate-based spectrofluorometric analysis relative to control; type: functional; summary of the method: as §8
[28] = Induction of apoptosis in human Meso2 cells assessed as increase in caspase 9 activation at IC80 after 72 hrs by LEHD-pNA substrate-based spectrofluorometric analysis relative to control; type: functional; summary of the method: as §8
[29] = Induction of apoptosis in human STO cells assessed as increase in caspase 3 activation at IC80 after 72 hrs by DEVD-pNA substrate-based spectrofluorometric analysis relative to control; type: functional; summary of the method: as §8
STO [30] = experiment: Induction of apoptosis in human STO cells assessed as increase in caspase 3 activation at 0.3 to 0.6 uM hrs by DEVD-pNA substrate-based spectrofluorometric analysis in presence of paclitaxel; type: functional, cell-based
Mus musculus [31] = experiment: Toxicity in athymic nude mouse xenografted with human STO cells assessed as mortality at 50 mg/kg, ip qd for 4 to 5 days per week for 3 weeks measured on day 17 post dose; type: organism-based; parameters: dose 50 mg/kg, route intraperitoneal; conditions: in vivo; summary of the method: as §4
Meso2 [32] = experiment: Induction of apoptosis in human Meso2 cells assessed as increase in caspase 3 activation at 4 to 8 uM hrs by DEVD-pNA substrate-based spectrofluorometric analysis in presence of paclitaxel; type: functional, cell-based
[33] = Antitumor activity against human STO cells xenografted in athymic nude mouse assessed as tumor volume inhibition at 50 mg/kg, ip qd for 4 to 5 days per week for 3 weeks measured on day 17 post dose; type: functional; conditions: route intraperitoneal; summary of the method: as §6
STO [34] = experiment: Induction of apoptosis in human STO cells assessed as increase in caspase 3 activation at 0.3 to 0.6 uM hrs by DEVD-pNA substrate-based spectrofluorometric analysis relative to control; type: functional, cell-based
Mus musculus [35] = experiment: Toxicity in athymic nude mouse xenografted with human STO cells assessed as body weight loss at 50 mg/kg, ip qd for 4 to 5 days per week for 3 weeks measured on day 17 post dose; type: organism-based; parameters: dose 50 mg/kg, route intraperitoneal; conditions: in vivo; summary of the method: as §5
Meso2 [36] = experiment: Potentiation of paclitaxel-induced cytotoxicity in human Meso2 cells assessed as inhibition of cell survival at 2 to 8 uM after 72 hrs by MTS assay; type: functional, cell-based
Summary of the method: (§9)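 Paclitaxel given for 24 h, then test compound added for 72 h more. Fixed paclitaxel:compound ratios were 1:100 in STO and 1:333 in MesoII. Survival by MTS at 490 nm. Expected additive effect taken as the product of single-agent effects. Interaction scored by Chou–Talalay combination index (<1 synergy).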

Meso2 [37] = experiment: Induction of apoptosis in human Meso2 cells assessed as increase in caspase 3 activation at 4 to 8 uM hrs by DEVD-pNA substrate-based spectrofluorometric analysis relative to control; type: functional, cell-based
STO [38] = experiment: Potentiation of paclitaxel-induced cytotoxicity in human STO cells assessed as inhibition of cell survival at 0.15 to 0.6 uM after 72 hrs by MTS assay; type: functional, cell-based; summary of the method: as §9

Row | Structure (SMILES) | Activity (STO [3]) | IC50 [4] | inhibition (STO [5]) | IC50 [6] | Activity [7] | inhibition (STO [9]) | IC50 [10] | Activity [12] | IC50 [13] | Activity [14] | Activity [15] | Activity [16] | Activity (Meso2 [17]) | Activity [18] | Activity (STO [19]) | inhibition [20] | Activity (Meso2 [21]) | Activity [23] | IC50 [25] | inhibition (Homo sapiens) | also measured
1 | CC(=O)O[C@H]1C(=O)[C@@]2(C)[C@H]([C@H](OC(=O)c3ccccc3)[C@]3(O)C[C@H](OC(=O)[C@H](O)[C@@H](NC(=O)c4ccccc4)c4ccccc4)C(C)=C1C3(C)C)[C@]1(OC(C)=O)CO[C@@H]1C[C@@H]2O |  |  |  |  |  |  |  |  |  |  |  |  |  |  |  |  |  |  |  |  | Activity (STO [1]): Active; Activity (Meso2 [2]): Active
2 | Cn1cc(-c2nc(-c3c[nH]c4ncccc34)cs2)c2cc(F)ccc21 | tde | 0.49 µM | Dose-dependent effect | 0.89 µM | Active | Active | > 100 µM | 41.9% | 42.2 µM | Active | 33.3% | 33.3% | tde | 27.6% | tde | tde | tde | 41.9% | 25.1 µM | Dose-dependent effect | Activity (Mus musculus [8]): Non-toxic; Activity (Mus musculus [11]): 4%; inhibition in vivo at 25 mg/kg [22]: 73%; Activity [24]: 28.6%
3 | Cn1cc(-c2nc(-c3cn(C)c4ncccc34)cs2)c2ccccc21 |  | 0.61 µM | Dose-dependent effect |  |  |  | 18.8 µM |  |  |  |  |  |  |  |  |  |  |  | 16.8 µM | Dose-dependent effect | 
4 | Cn1cc(-c2nc(-c3cn(C)c4ncccc34)cs2)c2cc(F)ccc21 | tde | 0.43 µM | Dose-dependent effect | 0.86 µM | Active | Active | > 100 µM | 41.9% | 35.7 µM | Active | 33.3% | 33.3% | tde | 26.5% | tde | tde | tde | 41.9% | 4.85 µM | Dose-dependent effect | fold change (FC) [26]: 7.8; Activity (Mus musculus [8]): Non-toxic; fold change (FC) [27]: 12; fold change (FC) [28]: 11.9; Activity (Mus musculus [11]): 7%; fold change (FC) [29]: 10; inhibition in vivo at 25 mg/kg [22]: 58%; Activity [24]: 27.9%
5 | Cn1cc(-c2csc(-c3c[nH]c4ccccc34)n2)c2cccnc21 | tde | 0.33 µM | Dose-dependent effect | 0.75 µM | Active | Active | > 100 µM | 41.9% | 40.2 µM | Active | 33.3% | 33.3% | tde | 25.8% | tde | tde | tde | 41.9% | 4.11 µM | Dose-dependent effect | Activity (STO [30]): Active; Activity (Mus musculus [31]): Non-toxic; Activity (Meso2 [32]): Active; inhibition in vivo at 50 mg/kg [33]: 75%; Activity (STO [34]): Active; Activity (Mus musculus [35]): 1%; inhibition (Meso2 [36]): Active; Activity (Meso2 [37]): Active; inhibition (STO [38]): Active; Activity [24]: 19.9%
6 | Cn1cc(-c2csc(-c3c[nH]c4ccc(F)cc34)n2)c2cccnc21 |  | 0.54 µM | Dose-dependent effect |  |  |  | 15.4 µM |  |  |  |  |  |  |  |  |  |  |  | 13.3 µM | Dose-dependent effect | 
